# Target: T1, UniProt Q8VGC6
# T1 sequence (whole entry): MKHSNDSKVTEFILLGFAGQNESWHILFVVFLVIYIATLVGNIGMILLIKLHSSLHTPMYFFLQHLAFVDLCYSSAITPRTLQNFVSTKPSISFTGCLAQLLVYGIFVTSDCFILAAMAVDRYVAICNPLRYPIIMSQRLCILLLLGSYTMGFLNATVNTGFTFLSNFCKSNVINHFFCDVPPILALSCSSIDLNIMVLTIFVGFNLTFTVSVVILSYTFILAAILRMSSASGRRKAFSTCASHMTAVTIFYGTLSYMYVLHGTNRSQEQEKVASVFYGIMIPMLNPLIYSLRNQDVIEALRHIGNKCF
# Settings: stereoisomer not certain
# In short: (§1)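 Transient luciferase assays in mammalian cell lines were common, though methods varied by source. The values come from published papers and their supplementary material, with extra details from the original authors when needed. Responsive refers to a measured signal the original authors judged statistically different from baseline, and non-responsive (inactive) to the remainder.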
# 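Also: active if original authors judged signal statistically different from baseline.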
row,Compound,odorant receptor agonist call
1,CCCCC(C)=O,inactive
2,CCCOC(=O)CCC,inactive
3,CC(=O)OCc1ccccc1,active
4,CCC=O,inactive
5,C=C(C)C1CCC(C)C(=O)C1 (stereo not drawn),active
6,CCCCOC=O,inactive
7,CCCCCC1=C(C)CCC1=O,inactive
8,CC(C)=CCCC(C)CC=O (stereo not drawn),inactive
9,CCCCC(=O)O,inactive
10,CCCCCC(C)(C)O,inactive
11,Cc1nccnc1C,inactive
12,CC1=CCC2CC1C2(C)C (stereo not drawn),inactive
13,CCCCCOC(=O)CCCCC,inactive
14,CCCCCC=O,inactive
15,CC(=O)Oc1ccccc1,active
16,OCc1ccccc1,inactive
17,CCCC(=O)C(C)=O,inactive
18,CC(C)=CC1CC(C)CCO1 (stereo not drawn),inactive
19,CCOc1ccccc1,inactive

row,Compound,odorant receptor agonist call
1,CC(C)C12CCC(C)(CC1)O2,inactive
2,CCCCCCCCS,active
3,O=c1ccc2ccccc2o1,inactive
4,CCCCCCCCCO,active
5,CC(C)=CCCC(C)=CCO,active
6,CCCCCCCC(C)=O,active
7,CCC(=O)OC,inactive
8,CCCCOC(=O)CCC,inactive
9,CCCC(=O)OC,inactive
10,O=C1CCOc2ccccc21,inactive
11,CCCCOC,inactive
12,C=CCCCCCC,inactive
13,O=C(Cl)CCCCCCCC(=O)Cl,inactive
14,CCC(=O)OC(C)(C)C,inactive
15,CC(O)c1ccccc1 (stereo not drawn),inactive
16,CCCCCCCO,active
17,CC(C)CN,inactive
18,CCCC(=O)OCC,inactive

# Target: T2, UniProt Q8VGD7
# T2 sequence (whole entry): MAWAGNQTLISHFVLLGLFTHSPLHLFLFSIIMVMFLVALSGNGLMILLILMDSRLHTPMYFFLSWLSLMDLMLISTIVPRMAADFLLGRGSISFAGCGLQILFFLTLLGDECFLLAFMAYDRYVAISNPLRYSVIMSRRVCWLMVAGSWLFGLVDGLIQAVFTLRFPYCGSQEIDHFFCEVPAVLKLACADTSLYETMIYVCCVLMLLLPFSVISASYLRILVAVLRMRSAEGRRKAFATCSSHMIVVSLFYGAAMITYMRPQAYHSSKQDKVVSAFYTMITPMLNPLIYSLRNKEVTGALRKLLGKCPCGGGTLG
# Settings: stereoisomer not certain
# In short: as §1
row,Compound,odorant receptor agonist call
1,CCCCC(C)=O,inactive
2,CC(=O)OCc1ccccc1,inactive
3,C=C(C)C1CCC(C)C(=O)C1 (stereo not drawn),inactive
4,CCCCOC=O,inactive
5,CCCCCC1=C(C)CCC1=O,inactive
6,CCCCC(=O)O,inactive
7,CCCCCOC(=O)CCCCC,inactive
8,CCCCCC=O,inactive
9,CC(=O)Oc1ccccc1,inactive
10,CCCC(=O)C(C)=O,inactive
11,CCCCCCCCS,inactive
12,O=c1ccc2ccccc2o1,inactive
13,CCCCCCCCCO,inactive
14,CC(C)=CCCC(C)=CCO,inactive
15,CCCCCCCC(C)=O,inactive
16,O=C1CCOc2ccccc21,active
17,CCCCCCCO,inactive

# Target: T3, UniProt Q8VGH1
# T3 sequence (whole entry): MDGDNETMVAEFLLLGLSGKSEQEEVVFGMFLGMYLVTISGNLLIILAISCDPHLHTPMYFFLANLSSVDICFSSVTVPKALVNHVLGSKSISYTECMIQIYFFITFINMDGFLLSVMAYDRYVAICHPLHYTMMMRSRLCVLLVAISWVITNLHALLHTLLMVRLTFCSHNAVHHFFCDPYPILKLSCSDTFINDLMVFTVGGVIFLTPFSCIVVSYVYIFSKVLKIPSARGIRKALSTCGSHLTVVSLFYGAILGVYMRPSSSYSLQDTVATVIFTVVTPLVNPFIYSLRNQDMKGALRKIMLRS
# Settings: stereoisomer not certain
# In short: as §1
row,Compound,odorant receptor agonist call
1,CCCCC(C)=O,inactive
2,CC(=O)OCc1ccccc1,inactive
3,C=C(C)C1CCC(C)C(=O)C1 (stereo not drawn),inactive
4,CCCCOC=O,inactive
5,CCCCCC1=C(C)CCC1=O,inactive
6,CCCCC(=O)O,inactive
7,CCCCCOC(=O)CCCCC,inactive
8,CCCCCC=O,inactive
9,CC(=O)Oc1ccccc1,inactive
10,CCCC(=O)C(C)=O,inactive
11,CCCCCCCCS,inactive
12,O=c1ccc2ccccc2o1,active
13,CCCCCCCCCO,inactive
14,CC(C)=CCCC(C)=CCO,inactive
15,CCCCCCCC(C)=O,inactive
16,O=C1CCOc2ccccc21,active
17,CCCCCCCO,inactive

# Target: T4, UniProt Q8VGJ1
# T4 sequence (whole entry): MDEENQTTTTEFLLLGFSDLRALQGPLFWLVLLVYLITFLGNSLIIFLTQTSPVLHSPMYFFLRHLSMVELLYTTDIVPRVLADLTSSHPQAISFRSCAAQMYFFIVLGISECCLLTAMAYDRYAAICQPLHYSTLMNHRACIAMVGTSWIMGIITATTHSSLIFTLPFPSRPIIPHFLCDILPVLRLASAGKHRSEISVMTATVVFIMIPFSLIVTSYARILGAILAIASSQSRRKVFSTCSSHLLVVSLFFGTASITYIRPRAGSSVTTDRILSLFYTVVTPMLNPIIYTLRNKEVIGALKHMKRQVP
# Settings: stereoisomer not certain
# In short: as §1
row,Compound,odorant receptor agonist call
1,CCCCC(C)=O,inactive
2,CC(=O)OCc1ccccc1,inactive
3,C=C(C)C1CCC(C)C(=O)C1 (stereo not drawn),inactive
4,CCCCOC=O,inactive
5,CCCCCC1=C(C)CCC1=O,inactive
6,CCCCC(=O)O,inactive
7,CCCCCOC(=O)CCCCC,inactive
8,CCCCCC=O,inactive
9,CC(=O)Oc1ccccc1,inactive
10,CCCC(=O)C(C)=O,inactive
11,CCCCCCCCS,inactive
12,O=c1ccc2ccccc2o1,inactive
13,CCCCCCCCCO,inactive
14,CC(C)=CCCC(C)=CCO,inactive
15,CCCCCCCC(C)=O,inactive
16,O=C1CCOc2ccccc21,inactive
17,CCCCCCCO,inactive

# Target: T5, UniProt Q8VGJ3
# T5 sequence (whole entry): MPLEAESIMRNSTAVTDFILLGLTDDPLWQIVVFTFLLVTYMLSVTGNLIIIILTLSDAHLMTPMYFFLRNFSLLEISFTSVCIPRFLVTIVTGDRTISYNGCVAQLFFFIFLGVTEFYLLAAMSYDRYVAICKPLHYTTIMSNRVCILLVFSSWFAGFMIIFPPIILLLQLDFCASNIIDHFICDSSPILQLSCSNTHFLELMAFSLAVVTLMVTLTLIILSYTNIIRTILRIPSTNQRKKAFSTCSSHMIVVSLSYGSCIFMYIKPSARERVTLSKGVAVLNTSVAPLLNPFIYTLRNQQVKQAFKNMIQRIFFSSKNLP
# Settings: stereoisomer not certain
# In short: as §1
row,Compound,odorant receptor agonist call
1,CCCCC(C)=O,inactive
2,CC(=O)OCc1ccccc1,inactive
3,C=C(C)C1CCC(C)C(=O)C1 (stereo not drawn),inactive
4,CCCCOC=O,inactive
5,CCCCCC1=C(C)CCC1=O,inactive
6,CCCCC(=O)O,inactive
7,CCCCCOC(=O)CCCCC,inactive
8,CCCCCC=O,inactive
9,CC(=O)Oc1ccccc1,inactive
10,CCCC(=O)C(C)=O,inactive
11,CCCCCCCCS,inactive
12,CCCCCCCCCO,inactive
13,CC(C)=CCCC(C)=CCO,inactive
14,CCCCCCCC(C)=O,inactive
15,O=C1CCOc2ccccc21,inactive
16,CCCCCCCO,inactive

# Target: T6, UniProt Q8VGJ5
# T6 sequence (whole entry): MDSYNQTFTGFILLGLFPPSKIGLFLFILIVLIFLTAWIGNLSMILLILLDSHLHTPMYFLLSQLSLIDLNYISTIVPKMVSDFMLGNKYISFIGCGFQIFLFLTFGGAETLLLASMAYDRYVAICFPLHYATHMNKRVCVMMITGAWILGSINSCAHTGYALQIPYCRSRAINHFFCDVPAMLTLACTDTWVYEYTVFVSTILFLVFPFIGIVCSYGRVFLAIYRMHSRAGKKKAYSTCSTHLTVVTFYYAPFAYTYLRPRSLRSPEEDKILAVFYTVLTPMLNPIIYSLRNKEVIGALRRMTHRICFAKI
# Settings: stereoisomer not certain
# In short: as §1
row,Compound,odorant receptor agonist call
1,CCCCC(C)=O,active
2,CC(=O)OCc1ccccc1,active
3,C=C(C)C1CCC(C)C(=O)C1 (stereo not drawn),active
4,CCCCOC=O,inactive
5,CCCCCC1=C(C)CCC1=O,active
6,CCCCC(=O)O,inactive
7,CCCCCOC(=O)CCCCC,inactive
8,CCCCCC=O,inactive
9,CC(=O)Oc1ccccc1,inactive
10,CCCC(=O)C(C)=O,inactive
11,CCCCCCCCS,inactive
12,O=c1ccc2ccccc2o1,inactive
13,CCCCCCCCCO,inactive
14,CC(C)=CCCC(C)=CCO,inactive
15,CCCCCCCC(C)=O,inactive
16,O=C1CCOc2ccccc21,active
17,CCCCCCCO,active

# Target: T7, UniProt Q8VGL0
# T7 sequence (whole entry): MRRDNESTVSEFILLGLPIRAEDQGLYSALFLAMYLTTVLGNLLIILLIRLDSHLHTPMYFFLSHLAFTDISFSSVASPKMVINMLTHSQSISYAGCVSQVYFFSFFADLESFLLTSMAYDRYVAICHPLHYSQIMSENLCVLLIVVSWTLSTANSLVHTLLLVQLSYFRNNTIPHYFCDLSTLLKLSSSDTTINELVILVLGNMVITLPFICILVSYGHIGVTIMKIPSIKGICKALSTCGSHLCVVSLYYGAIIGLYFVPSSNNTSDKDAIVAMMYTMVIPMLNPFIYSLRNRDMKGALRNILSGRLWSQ
# Settings: stereoisomer not certain
# In short: as §1
row,Compound,odorant receptor agonist call
1,CCCCC(C)=O,inactive
2,CC(=O)OCc1ccccc1,inactive
3,C=C(C)C1CCC(C)C(=O)C1 (stereo not drawn),active
4,CCCCOC=O,inactive
5,CCCCCC1=C(C)CCC1=O,inactive
6,CCCCC(=O)O,inactive
7,CCCCCOC(=O)CCCCC,inactive
8,CCCCCC=O,inactive
9,CC(=O)Oc1ccccc1,inactive
10,CCCC(=O)C(C)=O,inactive
11,CCCCCCCCS,inactive
12,O=c1ccc2ccccc2o1,inactive
13,CCCCCCCCCO,inactive
14,CC(C)=CCCC(C)=CCO,inactive
15,CCCCCCCC(C)=O,inactive
16,O=C1CCOc2ccccc21,inactive
17,CCCCCCCO,inactive

# Reference: the M2OR odorant receptor database
